Source: ChEMBL document CHEMBL4330158, “Prenylated Flavonoids from the Roots and Rhizomes of Sophora tonkinensis and Their Effects on the Expression of Inflammatory Mediators and Proprotein Convertase Subtilisin/Kexin Type 9” (J Nat Prod, 2019)
Calls of active or inactive are those of the source. The calls are words filed in the database; no cut-off is given here.

Columns and labels:
RAW264.7 [1] = assay: Cytotoxicity against mouse RAW264.7 cells assessed as reduction in cell viability at 20 uM by MTT assay; type: cell-based; details: raw264.7, 20 µM
Outline: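 Viability was read by MTT assay in triplicate, with cells cultured at 37 °C in humidified 5% CO2.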

HepG2 (Homo sapiens) [2] = assay: Inhibition of PCSK9 mRNA level in human HepG2 cells at 20 uM by qRT-PCR assay relative to control
RAW264.7 [3] = assay: Anti-inflammatory activity in mouse RAW264.7 cells assessed as inhibition of LPS-induced NO production by Griess assay; type: functional, cell-based
Outline: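 Murine RAW264.7 macrophages were kept in RPMI 1640 with 10% FBS and penicillin/streptomycin at 37 °C and 5% CO2. NO production was taken as the nitrite concentration in the culture medium, measured by the Griess reaction.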

RAW264.7 [4] = assay: Anti-inflammatory activity in mouse RAW264.7 cells assessed as inhibition of LPS-induced CSF2 mRNA level at 2 to 10 uM after 6 hrs by qRT-PCR assay; type: functional, cell-based
Outline: (§1)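 RAW264.7 macrophages were grown in RPMI 1640 with 10% FBS at 37 °C and 5% CO2, then stimulated with LPS for 6 h. Total RNA was extracted with Trizol, and 1 μg was reverse-transcribed with oligo-dT at 42 °C for 1 h. SYBR Green qPCR ran 40 cycles of 95 °C 10 s and 55 °C 30 s. Levels were normalized to GAPDH by 2−ΔΔCT and given as mean ± SEM.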

RAW264.7 [5] = assay: Anti-inflammatory activity in mouse RAW264.7 cells assessed as inhibition of LPS-induced IL-1beta mRNA level at 2 to 10 uM after 6 hrs by qRT-PCR assay; type: functional, cell-based; outline: as §1
RAW264.7 [6] = assay: Anti-inflammatory activity in mouse RAW264.7 cells assessed as inhibition of LPS-induced TNF mRNA level at 2 to 10 uM after 6 hrs by qRT-PCR assay; type: functional, cell-based; outline: as §1
HepG2 (Homo sapiens) [7] = assay: Inhibition of PCSK9 protein synthesis in human HepG2 cells by immunoblot analysis
HepG2 (Homo sapiens) [8] = assay: Induction of ACC phosphorylation in human HepG2 cells at 4 to 20 uM by Western blot analysis
RAW264.7 [9] = assay: Anti-inflammatory activity in mouse RAW264.7 cells assessed as inhibition of LPS-induced CSF2 mRNA level at 2 to 50 uM after 6 hrs by qRT-PCR assay; type: functional, cell-based; outline: as §1
RAW264.7 [10] = assay: Anti-inflammatory activity in mouse RAW264.7 cells assessed as inhibition of LPS-induced TNF mRNA level at 2 to 50 uM after 6 hrs by qRT-PCR assay; type: functional, cell-based; outline: as §1
RAW264.7 [11] = assay: Anti-inflammatory activity in mouse RAW264.7 cells assessed as inhibition of LPS-induced IL-1beta mRNA level at 2 to 50 uM after 6 hrs by qRT-PCR assay; type: functional, cell-based; outline: as §1

| SMILES | Activity (RAW264.7 [1]) | inhibition at 20 µM (HepG2 (Homo sapiens) [2]) [%] | IC50 (RAW264.7 [3]) [µM] | IC50 (HepG2 (Homo sapiens) [7]) [µM] | further results |
| --- | --- | --- | --- | --- | --- |
| CC(C)=CCc1c(O)c(CC=C(C)C)c2c(c1O)C(=O)C[C@@H](c1ccc(O)cc1)O2 [LONCHOCARPOL A] | Toxic | 67.2 | – | – | – |
| COc1ccc([C@@H](CO)C(=O)c2cc(CC=C(C)C)c(OC)cc2O)cc1 | Non-Toxic | – | 8.1 | – | inhibition (RAW264.7 [4]): Active; inhibition (RAW264.7 [5]): Active; inhibition (RAW264.7 [6]): inactive |
| CC(C)=CCc1c(O)ccc2c1OC[C@H]1c3ccc4c(c3O[C@@H]21)OC(C)(C)C=C4 [ERYBREADIN D] | – | 44 | – | 7.8 | Activity (HepG2 (Homo sapiens) [8]): Active |
| COc1ccc2cc3[n+](cc2c1OC)CCc1cc2c(cc1-3)OCO2 [BERBERINE] | – | 67 | – | 6.9 | – |
| COc1ccc(-c2coc3c(CC=C(C)C)c(OC)ccc3c2=O)cc1 | Non-Toxic | – | 6.2 | – | inhibition (RAW264.7 [9]): Active; inhibition (RAW264.7 [10]): Active; inhibition (RAW264.7 [11]): inactive |
